Data as given in publication PMC3437190 (Chemistry & biology, 2012).
Where two headings read alike, the source gives them in different places.

Key:
RebC [1] = biological target: T1, RebC (Lentzea aerocolonigenes, UniProt Q8KI25); experiment: Isothermal titration calorimetry of FAD with FAD-free; format: binding
T1 sequence (Q8KI25 1-529): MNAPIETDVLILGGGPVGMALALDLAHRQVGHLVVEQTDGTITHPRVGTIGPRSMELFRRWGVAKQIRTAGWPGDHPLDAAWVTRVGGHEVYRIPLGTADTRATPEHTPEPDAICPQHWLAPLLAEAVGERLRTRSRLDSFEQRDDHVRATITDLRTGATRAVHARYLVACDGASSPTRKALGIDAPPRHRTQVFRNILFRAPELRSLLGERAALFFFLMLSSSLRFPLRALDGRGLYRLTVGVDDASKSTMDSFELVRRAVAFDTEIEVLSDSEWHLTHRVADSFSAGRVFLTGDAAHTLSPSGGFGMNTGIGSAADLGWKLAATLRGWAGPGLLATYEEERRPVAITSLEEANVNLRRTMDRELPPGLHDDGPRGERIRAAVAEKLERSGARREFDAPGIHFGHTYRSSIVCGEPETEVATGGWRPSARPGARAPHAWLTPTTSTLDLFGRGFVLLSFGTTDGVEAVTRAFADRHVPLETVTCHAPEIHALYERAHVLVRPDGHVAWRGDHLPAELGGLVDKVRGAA
Summary of the method: (§1)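 Recombinant His-tagged protein was expressed in Rosetta 2 (DE3) pLysS E. coli (0.1 mM IPTG, 21°C, ~20 h) and captured on Ni(II) resin. Flavin was stripped on-column with 2 M KBr/2 M urea, then the protein was eluted with 200 mM imidazole and gel-filtered on Superdex-200. Concentration by A280 using theoretical extinction coefficient. FAD titrated by MicroCal ITC, at least triplicate runs. Single-site Kb converted to Kd.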

InkE = biological target: T2, InkE (Nonomuraea longicatena, UniProt Q27IF2); experiment: Isothermal titration calorimetry of FAD with FAD-free; format: binding
T2 sequence (Q27IF2 1-525): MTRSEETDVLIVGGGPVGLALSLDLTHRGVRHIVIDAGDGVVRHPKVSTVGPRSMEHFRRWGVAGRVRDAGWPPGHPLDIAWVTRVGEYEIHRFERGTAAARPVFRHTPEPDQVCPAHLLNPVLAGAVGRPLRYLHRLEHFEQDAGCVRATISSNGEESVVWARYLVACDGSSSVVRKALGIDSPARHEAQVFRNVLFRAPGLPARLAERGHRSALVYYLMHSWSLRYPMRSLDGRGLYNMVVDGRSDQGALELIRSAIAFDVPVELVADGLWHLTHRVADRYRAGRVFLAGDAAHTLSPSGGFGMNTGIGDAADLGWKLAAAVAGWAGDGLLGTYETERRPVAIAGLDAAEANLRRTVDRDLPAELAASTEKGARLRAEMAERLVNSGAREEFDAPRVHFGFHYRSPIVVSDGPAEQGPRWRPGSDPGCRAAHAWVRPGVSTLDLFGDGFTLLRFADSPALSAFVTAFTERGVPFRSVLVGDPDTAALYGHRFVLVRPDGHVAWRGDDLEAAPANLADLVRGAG
Summary of the method: (§2)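 Recombinant His-tagged protein was expressed in Rosetta 2 (DE3) pLysS E. coli without added riboflavin (0.1 mM IPTG, 21°C, ~20 h). It was Ni(II)-affinity purified and gel-filtered on Superdex-200. The protein isolates free of FAD, so no stripping step was used. Concentration by A280 using theoretical extinction coefficient. FAD titrated by MicroCal ITC, at least triplicate runs. Single-site Kb converted to Kd.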

RebC [2] = biological target: T1, RebC; format: binding
Summary of the method: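 Control ITC on RebC purified by Ni(II) affinity and Superdex-200 without the KBr/urea wash, retaining ~68% bound FAD. It tests fitting of partially occupied protein, since the fitting software assumes no ligand in the cell before the first injection. FAD titrated, at least triplicate runs. Single-site Kb converted to Kd.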

RebC-10x = RebC-10x (Lentzea aerocolonigenes, UniProt Q8KI25, A231S/E36D/F216V/G48S/Q117A/Q37A/R239N/R46K/T241V/T38G); experiment: Isothermal titration calorimetry of FAD with FAD-free; format: binding
StaC = biological target: T3, StaC (Streptomyces sp. TP-A0274, UniProt A3KBE8); experiment: Isothermal titration calorimetry of FAD with FAD-free; format: binding
T3 sequence (A3KBE8 1-545): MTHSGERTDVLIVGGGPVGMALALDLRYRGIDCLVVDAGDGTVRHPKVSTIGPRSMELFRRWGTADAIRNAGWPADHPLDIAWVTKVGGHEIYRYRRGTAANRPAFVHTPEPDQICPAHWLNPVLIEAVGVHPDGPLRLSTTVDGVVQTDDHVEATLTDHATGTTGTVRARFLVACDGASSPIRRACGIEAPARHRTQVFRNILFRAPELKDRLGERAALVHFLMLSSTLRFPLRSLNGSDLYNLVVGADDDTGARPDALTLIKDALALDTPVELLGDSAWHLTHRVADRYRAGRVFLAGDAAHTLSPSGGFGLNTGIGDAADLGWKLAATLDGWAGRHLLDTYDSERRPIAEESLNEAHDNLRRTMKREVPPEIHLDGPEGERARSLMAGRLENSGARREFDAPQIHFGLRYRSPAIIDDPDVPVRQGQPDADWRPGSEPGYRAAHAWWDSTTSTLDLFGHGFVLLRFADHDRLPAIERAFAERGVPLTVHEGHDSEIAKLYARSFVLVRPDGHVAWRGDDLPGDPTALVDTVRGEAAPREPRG
Summary of the method: as §2

AtmC = biological target: T4, AtmC (Actinomadura melliaura, UniProt Q0H2X3); experiment: Isothermal titration calorimetry of FAD with FAD-free; format: binding
T4 sequence (Q0H2X3 1-534): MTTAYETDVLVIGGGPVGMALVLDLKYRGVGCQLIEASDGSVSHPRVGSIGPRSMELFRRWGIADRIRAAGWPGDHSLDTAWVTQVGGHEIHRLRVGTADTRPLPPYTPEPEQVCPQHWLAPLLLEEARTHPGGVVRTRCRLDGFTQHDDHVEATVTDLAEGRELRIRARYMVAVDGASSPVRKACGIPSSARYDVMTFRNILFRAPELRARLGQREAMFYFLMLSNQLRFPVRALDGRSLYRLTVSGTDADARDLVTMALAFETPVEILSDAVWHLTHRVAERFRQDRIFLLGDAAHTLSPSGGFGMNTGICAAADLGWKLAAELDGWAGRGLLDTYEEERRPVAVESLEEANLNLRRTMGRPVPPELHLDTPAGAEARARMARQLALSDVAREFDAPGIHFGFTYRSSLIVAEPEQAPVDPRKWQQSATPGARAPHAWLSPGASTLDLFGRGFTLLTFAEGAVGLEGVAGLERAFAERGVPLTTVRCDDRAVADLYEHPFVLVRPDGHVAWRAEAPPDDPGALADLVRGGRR
Summary of the method: as §1

StaC-10x = experiment: Isothermal titration calorimetry, FAD binding to StaC-10x; settings: StaC-10x versus RebC
Summary of the method: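 It was used as isolated at ~33% FAD occupancy, because on-column KBr/urea stripping left the protein non-elutable. Concentration by BioRad protein assay against BSA standard. FAD titrated by ITC, two runs. Single-site Kb converted to an approximate Kd.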

Cc1cc2nc3c(=O)[nH]c(=O)nc-3n(C[C@H](O)[C@H](O)[C@H](O)COP(=O)(O)OP(=O)(O)OC[C@H]3O[C@@H](n4cnc5c(N)ncnc54)[C@H](O)[C@@H]3O)c2cc1C [FAD, flavin adenine dinucleotide]
Kd (RebC [1]): 20 ± 12 nM
Kd (InkE): 59000 nM
Kd (RebC [2]): 31 nM
Kd (RebC-10x): 600 ± 55 nM
Kd (StaC): 15000 nM
Kd (AtmC): 73 ± 28 nM

Cc1cc2nc3c(=O)[nH]c(=O)nc-3n(C[C@H](O)[C@H](O)[C@H](O)COP(=O)(O)OP(=O)(O)OC[C@H]3O[C@@H](n4cnc5c(N)ncnc54)[C@H](O)[C@@H]3O)c2cc1C [FAD]
FAD binding weaker than RebC (StaC-10x): 30 fold
